# Data from ChEMBL document CHEMBL1150956, “Antitubercular natural products: berberine from the roots of commercial Hydrastis canadensis powder. Isolation of inactive 8-oxotetrahydrothalifendine, canadine, beta-hydrastine, and two new quinic acid esters, hycandinic acid esters-1 and -2” (1998).
# Tested on: Mycobacterium tuberculosis
# Test: Antimicrobial activity against recombinant Mycobacterium bovis BCG expressing pMV361 lux after 5 days by luciferase assay
# Type: functional
# Settings: variant bovis BCG, 120 h
# Procedure, shortened: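 rBCG (pMV361 lux) in Middlebrook 7H9 broth at about 5e5 cfu/mL final inoculum. Compounds were tested at 0.1–50 µg/mL and at higher levels, with no-drug 1% DMSO growth controls. Tubes were incubated at 36 °C in ambient air. A 100 µL aliquot received 100 µL of 1 mM luciferin, and RLU were read at day 0 (within 30 min) and day 5. Inhibition was scored as a drop in luminescence.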
row,Compound,MIC [µg/mL]
1,COc1ccc2c(c1OC)CN1CCc3cc4c(cc3[C@@H]1C2)OCO4 [CANADINE],> 50
2,COc1c(O)ccc2c1C(=O)N1CCc3cc4c(cc3C1C2)OCO4 (stereo not given),> 50
3,COc1ccc2c(c1OC)C(=O)N1CCc3cc4c(cc3C1C2)OCO4 (stereo not given),> 50
4,COc1c(OC(C)=O)ccc2c1C(=O)N1CCc3cc4c(cc3C1C2)OCO4 (stereo not given),> 50
5,COc1ccc2cc3[n+](cc2c1OC)CCc1cc2c(cc1-3)OCO2.[Cl-] [BERBERINE CHLORIDE],200
